Screens as filed in PubChem BioAssay.
Shown are actives, neighbours in structure and some others; about 1.9% of the full set was active somewhere.
PHOSPHO1 inh: blocks human PHOSPHO1 phosphatase activity. Q8TCT1. 290,000 compounds, 1.1% hits. inhibition, % at 13.3 µM. AID 1565. recombinant PHOSPHO1, absorbance phosphatase assay; in the data active = inhibition above about 60%
UBC13 polyUb: inhibitors of human UBC13 polyubiquitin chain formation; P61088; TR-FRET; inhibition, % at 20 µM; 330,000 compounds, 0.47% hits; in the data active = inhibition above about 45%, passing the limit was not always enough; inconclusive = no clear call, values can overlap the other calls
Target sequence (P61088 whole entry, looked up): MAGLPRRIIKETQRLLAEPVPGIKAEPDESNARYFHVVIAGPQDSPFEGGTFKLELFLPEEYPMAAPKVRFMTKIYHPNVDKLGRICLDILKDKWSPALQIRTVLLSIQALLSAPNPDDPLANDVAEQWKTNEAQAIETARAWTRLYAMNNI
proCasp7 act: counter-screen for procaspase-3 activators: activators of human procaspase-7 | P55210 | recombinant procaspase-7, Ac-DEVD-pNA absorbance 405 nm; D23A/D198A/D206A triple mutant, cannot self-cleave; scale: DMSO 0, 5 µM enzyme 100 | 330,000 compounds, 0.093% hits | activation, % at 8.5 µM;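 active = percent activation above the screen-wide mean plus 3 SD, cut at about 25% in these data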
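Assay system: Uncleavable procaspase-7 mutant enzyme; Input: 2 µM procaspase-7 mutant as dispensed; Also added: DEVD-pNA substrate; Medium: Zinc-free HEPES pH 7.4 with 300 mM NaCl, 0.01% Triton X-100; Timing: 1 h compound preincubation, 2 h substrate cleavage, 25 °C; Measured by: Epi-absorbance of released pNA at 405 nm, two timepoints.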
IDE cell activ: activators of human insulin-degrading enzyme in cells | HEK cells, FAbeta-B cleavage, fluorescence polarization; 0% vehicle, 100% cell-free pure enzyme wells | activation, % at 5.96 µM | P14735 | AID 493087 | 340,000 compounds, 0.073% hits;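 active = activation above the mean of all tested compounds plus 3 SD, set per screening campaign, cut at about 17% in these data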
IDE inh: inhibitors of human insulin-degrading enzyme in cells; P14735; HEK cells, FAbetaB cleavage, fluorescence polarization; inhibition, % at 5.59 µM; 320,000 compounds, 0.41% hits;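 active = percent inhibition above the average of all tested compounds plus 3 SD, set per screening campaign, cut at about 16% in these data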;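 also: IDE supplied by intact live HEK cells; FP after avidin binding of uncleaved biotin substrate so inhibition keeps polarization high; 0% = DMSO wells and 100% = 60 µM reference IDE inhibitor Ii1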
procasp3 activ: procaspase-3 (human) activation; P42574; recombinant procaspase-3 D3A, Ac-DEVD-pNA absorbance 405 nm; activation, % at 8.5 µM; 330,000 compounds, 0.11% hits; AID 463141;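 active = activation above the mean of all tested compounds plus 3 SD, cut at about 21% in these data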;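 also: 0% = DMSO alone and 100% = DMSO wells spiked with extra 5 µM PC-3 D3A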
Target sequence (P42574 whole entry D9A/D28A/D175A): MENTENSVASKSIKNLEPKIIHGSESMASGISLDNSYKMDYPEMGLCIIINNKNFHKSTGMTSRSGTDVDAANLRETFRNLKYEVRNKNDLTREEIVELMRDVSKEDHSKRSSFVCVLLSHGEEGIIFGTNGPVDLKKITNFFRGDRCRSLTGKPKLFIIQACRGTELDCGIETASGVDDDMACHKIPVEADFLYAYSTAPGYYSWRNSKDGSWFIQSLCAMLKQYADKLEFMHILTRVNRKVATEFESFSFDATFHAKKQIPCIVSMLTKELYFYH
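System: Procaspase-3 D3A mutant. Medium: Zinc-free 300 mM NaCl, 50 mM HEPES, 0.01% Triton X-100. Schedule: 1 h preincubation plus 2 h reaction at 25 °C. Measured by: 405 nm absorbance of p-nitroaniline, reads at 0 and 120 min. Read-out: percent activation relative to control range.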
IDE cell inh cf: confirmation of human insulin-degrading enzyme inhibitors in cells; shares compounds with IDE inh; 1,200 compounds, 51% hits; AID 435028; HEK cells, FAbetaB cleavage, fluorescence polarization; inhibition, % at 5.59 µM;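 active = mean inhibition across triplicate wells above the cutoff set by the earlier primary insulin-degrading enzyme screen, cut at about 16% in these data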;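 also: 0% = DMSO wells and 100% = 60 µM reference IDE inhibitor Ii1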
HEK293 tox: HEK cell cytotoxicity, counter-screen for IDE inhibitors | HEK293 cytotoxicity, ATP luminescence | inhibition, % at 5.59 µM | shares compounds with IDE inh | 1,200 compounds, 28% hits; in the data active = inhibition above about 22%;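 also: 0% = vehicle wells and 100% = reference cytotoxic drug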
IDE FP artifact: fluorescence interference counter-screen for IDE inhibitors. shares compounds with IDE inh. FP counterscreen for fluorescent artifacts, IDE probe project. IC50, µM. 30 tested, under 10 active; call rule not given here
Numbers without * were called inactive; ? = inconclusive; / = no result shown.

SMILES	PHOSPHO1 inh	UBC13 polyUb	proCasp7 act	IDE cell activ	IDE inh	procasp3 activ	IDE cell inh cf	HEK293 tox	others
Clc1cccc(-c2nnc(SCc3nc4ccccc4[nH]3)n2Cc2ccco2)c1	77*	6	-3	-39	71*	-3	50*	12	IDE FP artifact=>55
CC(OC(=O)C1CCN(c2ccc(C(F)(F)F)cn2)CC1)C(=O)Nc1ccc(S(N)(=O)=O)cc1 (stereo unspecified)	25	9	-2	-16	18*	-4	6	5
Cc1ccc(C)c(N2C(=N)S/C(=C\c3ccc(-c4ccccc4C(=O)O)o3)C2=O)c1	-24	/	-25	-13	32*	-23	17*	4	IDE FP artifact=>55
COc1cc(/C=C2\SC(=S)N(NC(=O)c3ccccc3OC)C2=O)ccc1O	42	-117	/	-68	/	/	/	/
CN(CC(=O)Nc1ccccc1Br)C(=O)c1cc2c(s1)CCCCC2	/	2	-1	1	1	-1	/	/
CCN(CC)c1nc(-c2ccc(C(=O)NN)cc2)nc(-c2ccc(C(=O)NN)cc2)n1	27	0	/	-1	/	/	/	/
O=C(CSc1nnc(-c2cccc(Cl)c2)n1Cc1ccco1)Nc1ccccc1C(F)(F)F	/	/	/	/	/	/	/	/	IDE FP artifact=>55
C[C@@]12C(=O)Nc3cc(F)c(F)cc3C(=O)N1[C@H]1c3cc(Cl)ccc3OC[C@@H]1[C@@H]2c1ccccc1	/	-4	2	5	4	6	/	/
O=C(CCc1cccc(Cl)c1)N1CCCC(Nc2ccccc2)C1 (stereo unspecified)	26	7	-1	4	0	9	/	/
COCCN1C(=O)/C(=C/c2ccc(N3CCCC3)cc2)SC1=S	-12	-120	17	-37	26*	-4	77*	13
COc1cccc(/C=C/C(=O)c2c(O)cc(C)oc2=O)c1O	0	-18	-9	3	8	-1	/	/
CN(C)c1ccc(/C=C/C(=O)c2ccc3c(c2)OCO3)cc1	/	-34	-36	-97	73*	-31	119*	10
Cc1ccc(S(=O)(=O)n2c(C)nc3cc(C)ccc32)cc1	39	-1	-6	4	2	-8	/	/
Cn1c(SCC(=O)OC2CCCCC2)nnc1-c1ccco1	8	4	-13	-7	19*	5	5	13
CC(C)(C)OC(=O)N1CCC(C(=O)Nc2cccc(C(=O)NCc3ccccc3)c2)CC1	/	/	/	2	/	/	/	/
CC(=O)c1c(C)oc2ccc(N(C(C)=O)S(=O)(=O)c3cccc([N+](=O)[O-])c3)cc12	-30	-21	-1	-1	-1	-8	/	/
COc1ccc(C(=O)/C=C/c2ccc(N(C)C)cc2)c(OC)c1	20	-47	-26	-34	82*	-28	26*	47*
CCOc1cc(/C=C2\SC(=S)N(NC(=O)c3cccnc3)C2=O)ccc1O	46	-63	-5	/	41*	-14	148*	8
COc1cc(/C=N\NC(=O)c2ccc(-c3ccccc3)cc2)cc(OC)c1OC(C)=O	42	-7	/	-13	/	/	/	/
Cc1ccc2nc3c(cc2c1)CN(Cc1ccco1)C(=NCC1CCCO1)S3 (stereo unspecified)	31	7	-11	-2	3	-10	/	/
CCc1cc(C(=O)N2CCCC(CO)(Cc3ccc(F)cc3)C2)n(C)n1 (stereo unspecified)	10	-6	4	1	8	9	/	/
CC1CCN(CCc2nc3cc(NC(=O)NC4CCCCC4)ccc3n2C)CC1	-1	5	-1	-18	19*	10	3	11
COc1cc(/C=C2/SC(=S)N(Cc3ccccc3)C2=O)ccc1O	34	-64	0	-117	115*	-11	139*	20
CCOC(=O)C1=C(CSc2nc(-c3ccccc3)ccc2C#N)OC(N)=C(C#N)C1c1ccc(OC)cc1 (stereo unspecified)	-30	-6	-17	-7	3	-18	/	/
O=C1/C(=C/c2ccc(N3CCCC3)cc2)NC(=S)N1C1CC1	102*	-28	-30	-89	90*	-32	120*	27*
SMILES	PHOSPHO1 inh	UBC13 polyUb	proCasp7 act	IDE cell activ	IDE inh	procasp3 activ	IDE cell inh cf	HEK293 tox	others
CCCCOc1ccc(C(=O)Nc2cc(C)c(OCC(=O)N3CCOCC3)c(C)c2)cc1	26	3	7	-17	39*	8	10	25*
COc1ccc(-n2c(C)cc(/C=C3\SC(=S)N(Cc4ccco4)C3=O)c2C)cc1	-10	/	7	-8	17*	2	18*	11
OCC[C@H]1C[C@H](O)[C@@H](O)[C@@]2(OCCCc3ccccc32)O1	/	-7	7	5	2	7	/	/
Cn1c(N)c(-c2ccccc2)c2ccc([N+](=O)[O-])cc2c1=O	23	-144	-12	-9	25*	-14	25*	27*
CC(=Nc1ccccc1)c1sc2ccccc2c1O	19	1	-15	-43	20*	-10	51*	12
COc1cc(/C=C2/SC(=NCc3ccccc3)N(Cc3ccccc3)C2=O)ccc1O	19	-15	-16	-38	38*	-21	57*	15
Cn1ncc2c(Nc3ccc4ccccc4c3)ncnc21	16	-4	6	-58	32*	5	4	10
COc1ccc(C2CC(=O)C(C=NCCO)=C(O)C2)cc1 (stereo unspecified)	14	-4	3	3	9	0	/	/
COc1ccc([N+](=O)[O-])cc1/C=N/NC(=O)/C(=C\c1cccs1)NC(=O)c1ccccc1	-10	-4	2	-4	28*	0	14	8
CN(C)c1nc(SCC(=O)Nc2ccc(Cl)c(Cl)c2)nc(N2CCOCC2)n1	11	-2	8	-56	23*	5	9	27*
CCN(C[C@H]1N[C@@](C)(C(=O)OC)[C@H]2C(=O)N(C)C(=O)[C@@H]12)C(=O)C1CCCCC1	/	-11	-12	-2	8	10	/	/
CC(C)CSC1=NSC2=NC(=O)/C(=C\c3coc4ccccc4c3=O)C(=N)N12	9	-28	-2	-128	63*	-9	106*	8
COc1ccc(Cl)cc1C(=O)Nc1cccc(-c2ccc3nncn3n2)c1	56	12	7	-6	17*	-8	-1	22*
Cc1ccc(/C=C/C(=O)N2CCCN(C(=O)/C=C/c3ccc(C)cc3)CC2)cc1	-14	4	1	-18	11	7	/	/
CCOc1ccc(C2C(C#N)=C(N)SC(N)=C2C#N)cc1OCC	-12	?	-20	-13	10	-10	/	/
Cc1c(NC(=O)CSc2ccc3ccccc3n2)c(=O)n(-c2ccccc2)n1C	/	0	-6	4	-1	-8	/	/
